# In ChEMBL document CHEMBL1275252, “First survey of metallo-beta-lactamases in clinical isolates of Pseudomonas aeruginosa in a German university hospital” (2010):
# Experiments:
# Type in all cases: functional
# [1] = tested on: Pseudomonas aeruginosa; experiment: Antimicrobial activity against metallo-beta-lactamase-negative Pseudomonas aeruginosa isolate PA483
# [2] = tested on: Pseudomonas aeruginosa; experiment: Antimicrobial activity against Pseudomonas aeruginosa PA552 expressing IMP-1 beta-lactamase
# How it was run: (§1)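 Well-characterized MBL-producing control strains from earlier studies: nine P. aeruginosa and one A. baumannii. MIC was read in μg/ml and used to set screening breakpoints for MBL producers.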
# [3] = tested on: Pseudomonas aeruginosa; experiment: Antimicrobial activity against metallo-beta-lactamase-negative Pseudomonas aeruginosa isolate PA346
# How it was run: (§2)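 MBL-negative clinical P. aeruginosa isolates with reduced imipenem susceptibility, collected at the study hospital, some from cystic fibrosis patients. Species identity was confirmed by automated Gram-negative identification card. MIC was read in μg/ml.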
# [4] = tested on: Pseudomonas aeruginosa; experiment: Antimicrobial activity against metallo-beta-lactamase-negative Pseudomonas aeruginosa isolate PA395; how it was run: as §2
# [5] = tested on: Pseudomonas aeruginosa; experiment: Antimicrobial activity against Pseudomonas aeruginosa PA386 expressing IMP-13 beta-lactamase; how it was run: as §1
# [6] = tested on: Pseudomonas aeruginosa; experiment: Antimicrobial activity against Pseudomonas aeruginosa isolate PA462 expressing VIM-2 beta-lactamase
# [7] = tested on: Pseudomonas aeruginosa; experiment: Antimicrobial activity against metallo-beta-lactamase-negative Pseudomonas aeruginosa isolate PA377; how it was run: as §2
# [8] = tested on: Pseudomonas aeruginosa; experiment: Antimicrobial activity against metallo-beta-lactamase-negative Pseudomonas aeruginosa isolate PA460
# [9] = tested on: Pseudomonas aeruginosa; experiment: Antimicrobial activity against metallo-beta-lactamase-negative Pseudomonas aeruginosa isolate PA758 isolated from patient with cystic fibrosis; how it was run: as §2
# [10] = tested on: Pseudomonas aeruginosa; experiment: Antimicrobial activity against metallo-beta-lactamase-negative Pseudomonas aeruginosa isolate PA382; how it was run: as §2
# [11] = tested on: Pseudomonas aeruginosa; experiment: Antimicrobial activity against metallo-beta-lactamase-negative Pseudomonas aeruginosa isolate PA339; how it was run: as §2
# [12] = tested on: Pseudomonas aeruginosa; experiment: Antimicrobial activity against metallo-beta-lactamase-negative Pseudomonas aeruginosa isolate PA364; how it was run: as §2
# [13] = tested on: Pseudomonas aeruginosa; experiment: Antimicrobial activity against metallo-beta-lactamase-negative Pseudomonas aeruginosa isolate PA734 isolated from patient with cystic fibrosis; how it was run: as §2
# [14] = tested on: Pseudomonas aeruginosa; experiment: Antimicrobial activity against metallo-beta-lactamase-negative Pseudomonas aeruginosa isolate PA355; how it was run: as §2
# [15] = tested on: Pseudomonas aeruginosa; experiment: Antimicrobial activity against Pseudomonas aeruginosa isolate PA469 expressing VIM-2 beta-lactamase
# [16] = tested on: Pseudomonas aeruginosa; experiment: Antimicrobial activity against Pseudomonas aeruginosa PA431 expressing IMP-1 beta-lactamase; how it was run: as §1
# [17] = tested on: Pseudomonas aeruginosa; experiment: Antimicrobial activity against metallo-beta-lactamase-negative Pseudomonas aeruginosa isolate PA376
# [18] = tested on: Pseudomonas aeruginosa; experiment: Antimicrobial activity against metallo-beta-lactamase-negative Pseudomonas aeruginosa isolate PA368; how it was run: as §2
# [19] = tested on: Pseudomonas aeruginosa; experiment: Antimicrobial activity against metallo-beta-lactamase-negative Pseudomonas aeruginosa isolate PA356; how it was run: as §2
# [20] = tested on: Pseudomonas aeruginosa; experiment: Antimicrobial activity against metallo-beta-lactamase-negative Pseudomonas aeruginosa isolate PA479
# [21] = tested on: Pseudomonas aeruginosa; experiment: Antimicrobial activity against metallo-beta-lactamase-negative Pseudomonas aeruginosa isolate PA380; how it was run: as §2
# [22] = tested on: Pseudomonas aeruginosa; experiment: Antimicrobial activity against Pseudomonas aeruginosa PA553 expressing SPM-1 beta-lactamase; how it was run: as §1
# [23] = tested on: Pseudomonas aeruginosa; experiment: Antimicrobial activity against Pseudomonas aeruginosa isolate PA465 expressing VIM-2 beta-lactamase
# [24] = tested on: Pseudomonas aeruginosa; experiment: Antimicrobial activity against metallo-beta-lactamase-negative Pseudomonas aeruginosa isolate PA340; how it was run: as §2
# [25] = tested on: Pseudomonas aeruginosa; experiment: Antimicrobial activity against Pseudomonas aeruginosa isolate PA475 expressing VIM-2 beta-lactamase
# [26] = tested on: Pseudomonas aeruginosa; experiment: Antimicrobial activity against metallo-beta-lactamase-negative Pseudomonas aeruginosa isolate PA342; how it was run: as §2
# [27] = tested on: Pseudomonas aeruginosa; experiment: Antimicrobial activity against Pseudomonas aeruginosa isolate PA510 expressing VIM-2 beta-lactamase
# [28] = tested on: Pseudomonas aeruginosa; experiment: Antimicrobial activity against Pseudomonas aeruginosa isolate PA399 expressing VIM-2 beta-lactamase
# [29] = tested on: Pseudomonas aeruginosa; experiment: Antimicrobial activity against metallo-beta-lactamase-negative Pseudomonas aeruginosa isolate PA362; how it was run: as §2
# [30] = tested on: Pseudomonas aeruginosa; experiment: Antimicrobial activity against metallo-beta-lactamase-negative Pseudomonas aeruginosa isolate PA350; how it was run: as §2
# [31] = tested on: Pseudomonas aeruginosa; experiment: Antimicrobial activity against metallo-beta-lactamase-negative Pseudomonas aeruginosa isolate PA341; how it was run: as §2
# [32] = tested on: Pseudomonas aeruginosa; experiment: Antimicrobial activity against Pseudomonas aeruginosa PA550 expressing VIM-1 beta-lactamase; how it was run: as §1
# [33] = tested on: Acinetobacter baumannii; experiment: Antimicrobial activity against Acinetobacter baumannii AB551 expressing SIM-1 beta-lactamase; how it was run: as §1
# [34] = tested on: Pseudomonas aeruginosa; experiment: Antimicrobial activity against metallo-beta-lactamase-negative Pseudomonas aeruginosa isolate PA370; how it was run: as §2
# [35] = tested on: Pseudomonas aeruginosa; experiment: Antimicrobial activity against metallo-beta-lactamase-negative Pseudomonas aeruginosa isolate PA459; how it was run: as §2
# [36] = tested on: Pseudomonas aeruginosa; experiment: Antimicrobial activity against metallo-beta-lactamase-negative Pseudomonas aeruginosa isolate PA494
# [37] = tested on: Pseudomonas aeruginosa; experiment: Antimicrobial activity against Pseudomonas aeruginosa PA399 expressing VIM-2 beta-lactamase; how it was run: as §1
# [38] = tested on: Pseudomonas aeruginosa; experiment: Antimicrobial activity against metallo-beta-lactamase-negative Pseudomonas aeruginosa isolate PA349; how it was run: as §2
# [39] = tested on: Pseudomonas aeruginosa; experiment: Antimicrobial activity against metallo-beta-lactamase-negative Pseudomonas aeruginosa isolate PA361; how it was run: as §2
# [40] = tested on: Pseudomonas aeruginosa; experiment: Antimicrobial activity against Pseudomonas aeruginosa isolate PA500 expressing VIM-1 beta-lactamase
# [41] = tested on: Pseudomonas aeruginosa; experiment: Antimicrobial activity against Pseudomonas aeruginosa isolate PA477 expressing VIM-2 beta-lactamase
# [42] = tested on: Pseudomonas aeruginosa; experiment: Antimicrobial activity against Pseudomonas aeruginosa PA430 expressing VIM-4 beta-lactamase; how it was run: as §1
# [43] = tested on: Pseudomonas aeruginosa; experiment: Antimicrobial activity against Pseudomonas aeruginosa PA554 expressing GIM-1 beta-lactamase; how it was run: as §1
# [44] = tested on: Pseudomonas aeruginosa; experiment: Antimicrobial activity against metallo-beta-lactamase-negative Pseudomonas aeruginosa isolate PA509
# [45] = tested on: Pseudomonas aeruginosa; experiment: Antimicrobial activity against metallo-beta-lactamase-negative Pseudomonas aeruginosa isolate PA352; how it was run: as §2
# [46] = tested on: Pseudomonas aeruginosa; experiment: Antimicrobial activity against metallo-beta-lactamase-negative Pseudomonas aeruginosa isolate PA360; how it was run: as §2
# [47] = tested on: Pseudomonas aeruginosa; experiment: Antimicrobial activity against metallo-beta-lactamase-negative Pseudomonas aeruginosa isolate PA736 isolated from patient with cystic fibrosis; how it was run: as §2
# [48] = tested on: Pseudomonas aeruginosa; experiment: Antimicrobial activity against metallo-beta-lactamase-negative Pseudomonas aeruginosa isolate PA381; how it was run: as §2
# [49] = tested on: Pseudomonas aeruginosa; experiment: Antimicrobial activity against Pseudomonas aeruginosa isolate PA481 expressing VIM-2 beta-lactamase
# [50] = tested on: Pseudomonas aeruginosa; experiment: Antimicrobial activity against Pseudomonas aeruginosa PA373 expressing VIM-2 beta-lactamase; how it was run: as §1
# [51] = tested on: Pseudomonas aeruginosa; experiment: Antimicrobial activity against metallo-beta-lactamase-negative Pseudomonas aeruginosa isolate PA774 isolated from patient with cystic fibrosis; how it was run: as §2
# [52] = tested on: Pseudomonas aeruginosa; experiment: Antimicrobial activity against metallo-beta-lactamase-negative Pseudomonas aeruginosa isolate PA507; how it was run: as §2
# [53] = tested on: Pseudomonas aeruginosa; experiment: Antimicrobial activity against Pseudomonas aeruginosa isolate PA477 expressing VIM-2 beta-lactamase in presence of Tazobactam
# [54] = tested on: Pseudomonas aeruginosa; experiment: Antimicrobial activity against Pseudomonas aeruginosa isolate PA469 expressing VIM-2 beta-lactamase in presence of Tazobactam
# [55] = tested on: Pseudomonas aeruginosa; experiment: Antimicrobial activity against metallo-beta-lactamase-negative Pseudomonas aeruginosa isolate PA459 in presence of Tazobactam
# [56] = tested on: Pseudomonas aeruginosa; experiment: Antimicrobial activity against Pseudomonas aeruginosa isolate PA481 expressing VIM-2 beta-lactamase in presence of Tazobactam
# [57] = tested on: Pseudomonas aeruginosa; experiment: Antimicrobial activity against Pseudomonas aeruginosa isolate PA475 expressing VIM-2 beta-lactamase in presence of Tazobactam
# [58] = tested on: Pseudomonas aeruginosa; experiment: Antimicrobial activity against Pseudomonas aeruginosa isolate PA465 expressing VIM-2 beta-lactamase in presence of Tazobactam
# [59] = tested on: Pseudomonas aeruginosa; experiment: Antimicrobial activity against metallo-beta-lactamase-negative Pseudomonas aeruginosa isolate PA507 in presence of Tazobactam
# [60] = tested on: Pseudomonas aeruginosa; experiment: Antimicrobial activity against Pseudomonas aeruginosa isolate PA462 expressing VIM-2 beta-lactamase in presence of Tazobactam
# [61] = tested on: Pseudomonas aeruginosa; experiment: Antimicrobial activity against Pseudomonas aeruginosa isolate PA510 expressing VIM-2 beta-lactamase in presence of Tazobactam
# [62] = tested on: Pseudomonas aeruginosa; experiment: Antimicrobial activity against metallo-beta-lactamase-negative Pseudomonas aeruginosa isolate PA479 in presence of Tazobactam
# [63] = tested on: Pseudomonas aeruginosa; experiment: Antimicrobial activity against Pseudomonas aeruginosa isolate PA399 expressing VIM-2 beta-lactamase in presence of Tazobactam
# [64] = tested on: Pseudomonas aeruginosa; experiment: Antimicrobial activity against metallo-beta-lactamase-negative Pseudomonas aeruginosa isolate PA494 in presence of Tazobactam
# [65] = tested on: Pseudomonas aeruginosa; experiment: Antimicrobial activity against metallo-beta-lactamase-negative Pseudomonas aeruginosa isolate PA460 in presence of Tazobactam
# [66] = tested on: Pseudomonas aeruginosa; experiment: Antimicrobial activity against Pseudomonas aeruginosa isolate PA500 expressing VIM-1 beta-lactamase in presence of Tazobactam
# [67] = tested on: Pseudomonas aeruginosa; experiment: Antimicrobial activity against metallo-beta-lactamase-negative Pseudomonas aeruginosa isolate PA509 in presence of Tazobactam
# [68] = tested on: Pseudomonas aeruginosa; experiment: Antimicrobial activity against metallo-beta-lactamase-negative Pseudomonas aeruginosa isolate PA483 in presence of Tazobactam
structure (smiles),measurement,setting,value
C[C@@H](O)[C@H]1C(=O)N2C(C(=O)O)=C(SCCNC=N)C[C@H]12 [IMIPENEM ANHYDROUS],MIC,[1],≥ 16 µg/mL
same,MIC,[2],≥ 16 µg/mL
same,MIC,[3],≥ 16 µg/mL
same,MIC,[4],≥ 16 µg/mL
same,MIC,[5],≥ 16 µg/mL
same,MIC,[6],≥ 16 µg/mL
same,MIC,[7],≥ 16 µg/mL
same,MIC,[8],≥ 16 µg/mL
same,MIC,[9],≥ 16 µg/mL
same,MIC,[10],≥ 16 µg/mL
same,MIC,[11],≥ 16 µg/mL
same,MIC,[12],8 µg/mL
same,MIC,[13],≥ 16 µg/mL
same,MIC,[14],≥ 16 µg/mL
same,MIC,[15],≥ 16 µg/mL
same,MIC,[16],8 µg/mL
same,MIC,[17],≥ 16 µg/mL
same,MIC,[18],≥ 16 µg/mL
same,MIC,[19],≥ 16 µg/mL
same,MIC,[20],8 µg/mL
same,MIC,[21],8 µg/mL
same,MIC,[22],≥ 16 µg/mL
same,MIC,[23],≥ 16 µg/mL
same,MIC,[24],8 µg/mL
same,MIC,[25],≥ 16 µg/mL
same,MIC,[26],≥ 16 µg/mL
same,MIC,[27],≥ 16 µg/mL
same,MIC,[28],≥ 16 µg/mL
same,MIC,[29],8 µg/mL
same,MIC,[30],≥ 16 µg/mL
same,MIC,[31],≥ 16 µg/mL
same,MIC,[32],≥ 16 µg/mL
same,MIC,[33],≥ 16 µg/mL
same,MIC,[34],≥ 16 µg/mL
same,MIC,[35],≥ 16 µg/mL
same,MIC,[36],≥ 16 µg/mL
same,MIC,[37],≥ 16 µg/mL
same,MIC,[38],≥ 16 µg/mL
same,MIC,[39],≥ 16 µg/mL
same,MIC,[40],≥ 16 µg/mL
same,MIC,[41],≥ 16 µg/mL
same,MIC,[42],≥ 16 µg/mL
same,MIC,[43],≥ 16 µg/mL
same,MIC,[44],≥ 16 µg/mL
same,MIC,[45],≥ 16 µg/mL
same,MIC,[46],8 µg/mL
same,MIC,[47],8 µg/mL
same,MIC,[48],≥ 16 µg/mL
same,MIC,[49],≥ 16 µg/mL
same,MIC,[50],≥ 16 µg/mL
same,MIC,[51],≥ 16 µg/mL
CCN1CCN(C(=O)N[C@@H](C(=O)N[C@@H]2C(=O)N3[C@@H]2SC(C)(C)[C@@H]3C(=O)O)c2ccccc2)C(=O)C1=O [PIPERACILLIN],MIC,[1],≥ 128 µg/mL
same,MIC,[52],≥ 128 µg/mL
same,MIC,[53],≥ 128 µg/mL
same,MIC,[54],≥ 128 µg/mL
same,MIC,[55],≥ 128 µg/mL
same,MIC,[56],≥ 128 µg/mL
same,MIC,[6],≥ 128 µg/mL
same,MIC,[57],≥ 128 µg/mL
same,MIC,[8],≥ 128 µg/mL
same,MIC,[58],64 µg/mL
same,MIC,[59],≥ 128 µg/mL
same,MIC,[15],≥ 128 µg/mL
same,MIC,[60],≥ 128 µg/mL
same,MIC,[61],≥ 128 µg/mL
same,MIC,[20],≥ 128 µg/mL
same,MIC,[23],≥ 128 µg/mL
same,MIC,[25],≥ 128 µg/mL
same,MIC,[62],≥ 128 µg/mL
same,MIC,[27],≥ 128 µg/mL
same,MIC,[28],≥ 128 µg/mL
same,MIC,[63],≥ 128 µg/mL
same,MIC,[35],≥ 128 µg/mL
same,MIC,[36],≥ 128 µg/mL
same,MIC,[40],≥ 128 µg/mL
same,MIC,[64],≥ 128 µg/mL
same,MIC,[41],≥ 128 µg/mL
same,MIC,[65],≥ 128 µg/mL
same,MIC,[44],≥ 128 µg/mL
same,MIC,[66],≥ 128 µg/mL
same,MIC,[67],≥ 128 µg/mL
same,MIC,[49],≥ 128 µg/mL
same,MIC,[68],≥ 128 µg/mL
